Reference: ChEMBL document CHEMBL1139851, “Synthesis and SAR of [1,2,4]triazolo[1,5-a]pyrimidines, a class of anticancer agents with a unique mechanism of tubulin inhibition” (J Med Chem, 2007)
pIC50: −log10 of the molar value. Calls of active or inactive are those of the source. The rule behind the calls is not given here.

Columns and labels:
[1] = system: HeLa; experiment: Induction of apoptosis in HeLa cells assessed as effect on sub-G1 population; type: functional, cell-based; conditions: Homo sapiens
[2] = system: COLO 205; experiment: Cytotoxicity against COLO205 cells; type: cell-based; conditions: Homo sapiens
Summary of the method: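 MTS cytotoxicity assay in COLO 205 cells. Trypsinized cells were plated at 1000/well and preincubated about 24 h at 37 °C in 5% CO2. Compounds were added as nine serial 2-fold DMSO dilutions, final top concentration typically 5 µM, and cells were cultured 3 days. Absorbance was normalized to a time-0 plate. IC50 was read from a 10-concentration dose-response curve run in triplicate.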

[3] = system: U-87MG ATCC; experiment: Antitumor activity against U87-MG cells xenografted in orally dosed athymic nu/nu mouse; type: functional, organism-based; conditions: Homo sapiens
Summary of the method: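 U87-MG flank xenografts (1 × 10⁶ cells, subcutaneous) were grown in female athymic nu/nu mice and staged at 80-120 mg. Compound was given by oral gavage on days 0 and 7 after staging. Controls received Klucel vehicle […], with nine animals per group. Tumor volume was (length × width²)/2, tested by one-sided Student's t-test.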

[4] = system: U-87MG ATCC; experiment: Antitumor activity against U87-MG cells xenografted in iv dosed athymic nu/nu mouse; type: functional, organism-based; conditions: Homo sapiens
Summary of the method: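 Female athymic nu/nu mice received 1 × 10⁶ U87-MG cells subcutaneously in the flank. Once tumors reached 80-120 mg they were randomized into groups of 5-10. Compound was given iv in Klucel or 0.9% saline; controls got vehicle alone. Tumor volume was (length × width²)/2, compared with vehicle by one-sided Student's t-test, p ≤ 0.05.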

[5] = system: KB; experiment: Antiproliferative activity against KB cells expressing MDR1; type: functional, cell-based; conditions: Homo sapiens
Summary of the method: (§1)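 KB, KB 8.5 and KB V1 lines differ in P-gp (MDR1) level. Growth-inhibition IC50 was taken from a dose-response curve at 10 concentrations in duplicate.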

[6] = Antiproliferative activity against KB8.5 cells expressing MDR1; type: functional, cell-based; conditions: Homo sapiens; summary of the method: as §1
[7] = Antiproliferative activity against KBV1 cells expressing MDR1; type: functional, cell-based; conditions: Homo sapiens, KB-V1; summary of the method: as §1
[8] = system: KB; experiment: Ratio of IC50 for KB8.5 cells to IC50 for KB cells; type: functional, Homo sapiens
Summary of the method: (§2)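 Resistance ratio is IC50 on KB 8.5 or KB V1 cells divided by IC50 on parental KB cells, each from 10-concentration duplicate dose-response curves.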

[9] = Ratio of IC50 for KBV1 cells to IC50 for KB cells; type: functional, Homo sapiens; summary of the method: as §2
[10] = system: HeLa; experiment: Induction of apoptosis in HeLa cells assessed as increase in sub-G1 population at 1 uM; type: functional, cell-based; conditions: Homo sapiens
[11] = Metabolic stability in mouse liver microsomes; type: ADME, Microsome
[12] = Metabolic stability in rat liver microsomes; type: ADME, Microsome
[13] = Solubility in water at pH 6.74; type: physicochemical
[14] = Solubility in water at pH 5.48; type: physicochemical
[15] = Volume of distribution in rat; type: ADME, organism-based; conditions: in vivo, read-out: Vdss
[16] = Clearance in rat; type: ADME, organism-based; conditions: in vivo
[17] = Half life in rat; type: ADME, organism-based; conditions: in vivo
[18] = Oral bioavailability in rat; type: ADME, organism-based; conditions: in vivo
[19] = system: A549; experiment: Antitumor activity against A549 cells xenografted in athymic nu/nu mouse after iv administration; type: functional, organism-based
Summary of the method: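 Female athymic nu/nu mice were implanted subcutaneously in the flank with 1 × 10⁷ A549 cells. Animals were staged at about 300 (mm³/mg), then randomized into groups of 5-10. Dosing was iv on days 0, 7, 14 and 21, in Klucel or 0.9% saline; controls got vehicle. Tumor volume was (length × width²)/2. Analysis used a one-sided Student's t-test, p ≤ 0.05.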

[20] = target: T1, Tubulin (Homo sapiens) (UniProt P68371+Q9H4B7+P0DPH7+P68366+Q13509+Q71U36+P04350+Q3ZCM7+P07437+P68363+Q9BQE3+Q6PEY2+Q13885+Q9BVA1+Q9BUF5); experiment: Induction of MAP-rich tubulin polymerization at 2.7 uM; type: protein-complex assay
[21] = target: T1, Tubulin (Homo sapiens); experiment: Displacement of [3H]vinblastine from tubulin; type: protein-complex assay
[22] = target: T1, Tubulin (Homo sapiens); experiment: Displacement of [3H]colchicine from tubulin; type: protein-complex assay
[23] = species on record: Homo sapiens; experiment: Displacement of [3H]paclitaxel from microtubules
[24] = target: T1, Tubulin (Homo sapiens); experiment: Induction of tubulin polymerization in absence of GTP; type: protein-complex assay
[25] = system: HeLa; experiment: Induction of apoptosis in HeLa cells assessed as increase in sub-G1 population at 35 nM; type: functional, cell-based; conditions: Homo sapiens
[26] = system: HeLa; experiment: Mitotic block in HeLa cells assessed as increase in G2/M peak by flow cytometry at >35 nM; type: functional, cell-based; conditions: Homo sapiens

With COc1cc2c(c(OC)c1OC)-c1ccc(OC)c(=O)cc1[C@@H](NC(C)=O)CC2 the Activity [1] was “inactive”.
With C[C@H](Nc1c(-c2c(F)cc(OCCCN3CCOCC3)cc2F)c(Cl)nc2ncnn12)C(F)(F)F the pIC50 [2] was 7.29, the Activity [3] was “Active” and the Activity [4] was “Active”.
With C[C@H](Nc1c(-c2c(F)cc(F)cc2F)c(Cl)nc2ncnn12)C(F)(F)F the pIC50 [2] was 6.57.
In the case of Fc1cc(F)c(-c2c(Cl)nc3ncnn3c2NCC(F)(F)F)c(F)c1, the pIC50 [2] was 6.43.
C[C@H](Nc1c(-c2c(F)ccc(OCCCN(C)C)c2F)c(Cl)nc2ncnn12)C(F)(F)F gave a pIC50 [2] of 6.11.
CCOCCCOc1cc(F)c(-c2c(Cl)nc3ncnn3c2N[C@@H](C)C(F)(F)F)c(F)c1 showed a pIC50 [2] of 6.57.
Compound C[C@H](Nc1c(-c2c(F)cc(OCCCN)cc2F)c(Cl)nc2ncnn12)C(F)(F)F has a pIC50 [2] of 6.34.
In the case of C[C@H](Nc1c(-c2c(F)cc(OCCCCCO)cc2F)c(Cl)nc2ncnn12)C(F)(F)F, the pIC50 [2] was 6.67.
C[C@H](Nc1c(-c2c(F)cc(OCCCN(C)C)cc2F)c(Cl)nc2ncnn12)C(F)(F)F.Cl gave a pIC50 [2] of 7.25, a pIC50 [5] of 7.73 and a pIC50 [6] of 7.48. The pIC50 [7] was 6.94, the “Ratio IC50” value [8] was 1.8 and the “Ratio IC50” value [9] was 6.1. The Activity [3] was “Active” and the Activity [4] was “Active”.
With CC[C@]1(O)C[C@H]2CN(CCc3c([nH]c4ccccc34)[C@@](C(=O)OC)(c3cc4c(cc3OC)N(C=O)[C@H]3[C@@](O)(C(=O)OC)[C@H](OC(C)=O)[C@]5(CC)C=CCN6CC[C@]43[C@@H]65)C2)C1 [VINCRISTINE] the pIC50 [6] was 7.24, the “Ratio IC50” value [8] was 26 and the Activity [1] was “inactive”.
With C[C@H](Nc1c(-c2c(F)cc(OCCCN3CCCC3)cc2F)c(Cl)nc2ncnn12)C(F)(F)F the pIC50 [2] was 7.36, the Activity [3] was “Active” and the Activity [4] was “Active”.
In the case of C[C@H](Nc1c(-c2c(F)cc(OCCCN3CCCCC3)cc2F)c(Cl)nc2ncnn12)C(F)(F)F, the pIC50 [2] was 6.95.
With CC(=O)O[C@@]12CO[C@@H]1C[C@H](O)[C@@]1(C)C(=O)[C@H](O)C3=C(C)[C@@H](OC(=O)[C@H](O)[C@@H](NC(=O)OC(C)(C)C)c4ccccc4)C[C@@](O)([C@@H](OC(=O)c4ccccc4)[C@H]21)C3(C)C the Activity [10] was “Active”.
With C[C@H](Nc1c(-c2c(F)ccc(F)c2F)c(Cl)nc2ncnn12)C(F)(F)F the pIC50 [2] was 6.74.
C[C@H](Nc1c(-c2c(F)cc(OCCN(C)C)cc2F)c(Cl)nc2ncnn12)C(F)(F)F showed a pIC50 [2] of 6.24.
Compound C[C@H](Nc1c(-c2c(F)cc(OCCCCN(C)C)cc2F)c(Cl)nc2ncnn12)C(F)(F)F has a pIC50 [2] of 6.56.
With C[C@H](Nc1c(-c2c(F)cc(OCCN3CCOCC3)cc2F)c(Cl)nc2ncnn12)C(F)(F)F the pIC50 [2] was 6.61.
For C[C@H](Nc1c(-c2ccc(OCCCN(C)C)cc2F)c(Cl)nc2ncnn12)C(F)(F)F, the pIC50 [2] was 6.58.
C[C@H](Nc1c(-c2c(F)cc(OCCCN(C)C)cc2F)c(Br)nc2ncnn12)C(F)(F)F showed a pIC50 [2] of 7.02.
With C[C@H](Nc1c(-c2c(F)cc(OCCO)cc2F)c(Cl)nc2ncnn12)C(F)(F)F the pIC50 [2] was 6.37.
Compound C[C@@H](Nc1c(-c2c(F)cc(F)cc2F)c(Cl)nc2ncnn12)C(F)(F)F has a pIC50 [2] of 6.15.
C[C@H](Nc1c(-c2c(F)cc(OCCCN3CCC3)cc2F)c(Cl)nc2ncnn12)C(F)(F)F gave a pIC50 [2] of 6.49.
Work on C[C@H](Nc1c(-c2c(F)cc(N(C)CCCN(C)C)cc2F)c(Cl)nc2ncnn12)C(F)(F)F yielded a pIC50 [2] of 5.78.
Compound C[C@H](Nc1c(-c2c(F)ccc(OCCCCN(C)C)c2F)c(Cl)nc2ncnn12)C(F)(F)F has a pIC50 [2] of 6.36.
In the case of C[C@H](Nc1c(-c2c(F)cc(NCCCN(C)C)cc2F)c(Cl)nc2ncnn12)C(F)(F)F, the pIC50 [2] was 6.14.
CNCCCOc1cc(F)c(-c2c(Cl)nc3ncnn3c2N[C@@H](C)C(F)(F)F)c(F)c1.Cl showed a pIC50 [2] of 7.51, a pIC50 [5] of 7.64 and a pIC50 [6] of 7.17. The pIC50 [7] was 6.02, the “Ratio IC50” value [8] was 2.9 and the “Ratio IC50” value [9] was 41.5. For the same compound, the half-life [11] was 7.22 h, the half-life [12] was 1.47 h and the solubility [13] was 890 µg/mL. For the same compound, the solubility [14] was 7990 µg/mL, the Vd [15] was 14 L/kg and the clearance [16] was 14 mL/min/kg. For the same compound, the half-life [17] was 13 h, the bioavailability [18] was 61% and the Tumour inhibition [19] was “Active”. For the same compound, the Activity [3] was “Active”, the Activity [4] was “Active” and the Activity [20] was “Active”. The Activity [21] was “Active”, the Activity [22] was “inactive” and the Activity [23] was “inactive”. For the same compound, the Activity [24] was “Active”, the Activity [25] was “Active” and the Activity [26] was “Active”.
In the case of C[C@H](Nc1c(-c2c(F)cc(SCCCN(C)C)cc2F)c(Cl)nc2ncnn12)C(F)(F)F, the pIC50 [2] was 6.72.
C[C@H](Nc1c(-c2c(F)cc(OCCCO)cc2F)c(Cl)nc2ncnn12)C(F)(F)F gave a pIC50 [2] of 7.17.
C[C@H](Nc1c(-c2c(F)cc(F)cc2F)c(Br)nc2ncnn12)C(F)(F)F gave a pIC50 [2] of 6.63.
With C[C@H](Nc1c(-c2ccc(F)cc2F)c(Cl)nc2ncnn12)C(F)(F)F the pIC50 [2] was 6.02.
In the case of CCN(C)CCCOc1cc(F)c(-c2c(Cl)nc3ncnn3c2N[C@@H](C)C(F)(F)F)c(F)c1, the pIC50 [2] was 7.32.
Work on C[C@H](Nc1c(-c2c(F)ccc(OCCN(C)C)c2F)c(Cl)nc2ncnn12)C(F)(F)F yielded a pIC50 [2] of 5.80.
Work on C[C@H](Nc1c(-c2c(F)cc(OCCCCO)cc2F)c(Cl)nc2ncnn12)C(F)(F)F yielded a pIC50 [2] of 6.82, a pIC50 [5] of 7.38 and a pIC50 [6] of 7.15. The pIC50 [7] was 7.17, the “Ratio IC50” value [8] was 1.6 and the “Ratio IC50” value [9] was 1.6.
CCCCOc1cc(F)c(-c2c(Cl)nc3ncnn3c2N[C@@H](C)C(F)(F)F)c(F)c1 showed a pIC50 [2] of 5.72.
C[C@H](Nc1c(-c2c(F)cc(CCCCN(C)C)cc2F)c(Cl)nc2ncnn12)C(F)(F)F showed a pIC50 [2] of 6.18.
Compound CN(C)CCCOc1cc(F)c(-c2c(Cl)nc3ncnn3c2NCC(F)(F)F)c(F)c1.Cl has a pIC50 [2] of 7.28, a pIC50 [5] of 7.73 and a pIC50 [6] of 7.42. The pIC50 [7] was 6.58, the “Ratio IC50” value [8] was 2 and the “Ratio IC50” value [9] was 14. For the same compound, the Activity [3] was “Active” and the Activity [4] was “Active”.
